Results reported in ChEMBL document CHEMBL4725282, “Discovery of a Conformationally Constrained Oxazolidinone with Improved Safety and Efficacy Profiles for the Treatment of Multidrug-Resistant Tuberculosis” (J Med Chem, 2020).

Experiments:
[1] = Toxicity in male Sprague-Dawley rat assessed as change in mean platelet volume at 450 mg/kg/day, po administered for 4 weeks followed by 2 week recovery period (Rvb =7.0 +/- 0.4 fL); type: organism-based; settings: in vivo, 672 h
[2] = Toxicity in male Sprague-Dawley rat assessed as change in hematocrit level at 450 mg/kg/day, po administered for 4 weeks followed by 2 week recovery period (Rvb =45.2 +/- 1.7 %); type: organism-based; settings: in vivo, 672 h
Cytochrome P450 2C19 = Cytochrome P450 2C19 (Homo sapiens, UniProt P33261); test: Inhibition of CYP2C19 in human liver microsomes after 20 mins by LC-MS/MS analysis; type: ADME
Cytochrome P450 2C19, sequence (P33261 whole entry, canonical isoform): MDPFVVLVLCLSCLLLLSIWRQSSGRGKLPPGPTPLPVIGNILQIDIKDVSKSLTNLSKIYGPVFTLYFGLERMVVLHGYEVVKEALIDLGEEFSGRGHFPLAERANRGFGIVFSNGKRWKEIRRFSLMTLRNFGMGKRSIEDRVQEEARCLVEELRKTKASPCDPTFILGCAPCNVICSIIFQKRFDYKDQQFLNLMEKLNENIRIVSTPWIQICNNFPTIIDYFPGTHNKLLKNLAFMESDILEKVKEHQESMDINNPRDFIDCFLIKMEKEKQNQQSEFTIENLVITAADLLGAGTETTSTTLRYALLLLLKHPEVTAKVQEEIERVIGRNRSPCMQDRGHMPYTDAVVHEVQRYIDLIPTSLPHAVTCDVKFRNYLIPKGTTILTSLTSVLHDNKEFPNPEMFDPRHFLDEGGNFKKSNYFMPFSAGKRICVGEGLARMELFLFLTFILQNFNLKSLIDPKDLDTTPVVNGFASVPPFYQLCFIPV
Procedure, shortened: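 Human liver microsomes (0.2 mg/mL) in phosphate buffer, 20 min incubation with compound at 0.1-50 μM alongside isoform-specific substrates and a positive control. Substrate remaining monitored by LC-MS/MS at each concentration; IC50 derived.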

[3] = Toxicity in female Sprague-Dawley rat assessed as change in neutrophil level at 150 mg/kg/day, po administered for 4 weeks followed by 2 week recovery period (Rvb =18.5 +/- 5.3 %); type: organism-based; settings: in vivo, 672 h
[4] = Toxicity in female Sprague-Dawley rat assessed as change in hemoglobin count at 50 mg/kg/day, po administered for 4 weeks followed by 2 week recovery period (Rvb =136 +/- 7 g/L); type: organism-based; settings: in vivo, 672 h
[5] = Toxicity in female Sprague-Dawley rat assessed as histopathological changes in bone marrow at 450 mg/kg/day, po administered for 4 weeks followed by 2 week recovery period; type: organism-based; settings: in vivo, 672 h
Procedure, shortened: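 SD rats, 6-7 weeks old (96 in total), split into vehicle, 50, 150 and 450 mg/kg/day groups of 12 females and 12 males each, given oral doses once daily for 4 weeks, then 2 weeks of recovery. Mortality, body weight, food intake, eyes, urine and neuropsychic signs were observed. Organ and bone marrow histopathology was done on 8 rats per sex per group after the last dose and on the remaining 4 per sex after 14 days of recovery.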

[6] = Genotoxicity in CHO-WBL cells assessed as chromosome aberration at 90 to 397.1 ug/ml incubated for 3 hrs followed by compound washout and measured after 17 hrs in presence of S9 fraction by Giemsa staining based; type: toxicity, subcellular, Cricetulus griseus; settings: chinese hamster, s9, 3 h, dose 90-397.1 µg/ml
Procedure, shortened: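 CHO-WBL cells in McCoy's 5A with 10% FBS, seeded 20-24 h before treatment. Compound in DMSO, with or without serum-free S-9 mix. Treatment either 3 h, then HBSS wash and 17 h further culture, or 20 h; harvest at 20 h from treatment start. Colcemid 0.1 μg/mL for the final 2 h, hypotonic KCl, methanol:acetic acid fixation, Giemsa stain. 300 metaphases per concentration (150 per duplicate flask) scored.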

Row | Compound | Activity [1] | Activity [2] | IC50 (Cytochrome P450 2C19) | Activity [3] | Activity [4] | Activity [5] | Activity [6]
1 | CC(=O)NC[C@@H]1OC(=O)N2c3cc(F)c(N4CCSCC4)cc3OC[C@@H]12 | 6.9 fL | 43.8% | 48.2 µM | 12.2% | 126 g/L | Non-Toxic | 
2 | CC(=O)NC[C@@H]1OC(=O)N2c3cc(F)c(N4CC[S+]([O-])CC4)cc3OC[C@@H]12 |  |  |  |  |  |  | Non-Toxic
